Active and inactive are the calls of the source.
What was measured:
[1] = Apparent permeability across apical to basolateral side in human Caco2 cells measured after 1 to 2 hrs by LC-MS/MS analysis; details: Caco-2
[2] = Clearance in rat hepatic microsomes at 2 uM measured up to 60 mins in presence of NADPH generating system by LC-MS/MS analysis; format: ADME, Microsome; details: liver microsomes
[3] = molecular target: Toll-like receptor 5 (Homo sapiens) (UniProt O60602); assay: Agonist activity at human TLR5 expressed in HEK293 cells assessed as increase in NF-kappaB activation up to 10 uM incubated for 24 hrs by quanti-blue SEAP reporter gene assay; format: cell-based; details: dose microM <=10, time 24.0 hrs
How it was run: (§1)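 HEK293 cells stably expressing individual human TLRs or other innate immune receptors, used as reporter gene assays. Minimum effective concentration defined as the level giving a 3-fold rise over background.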

[4] = Dissociation constant, pKa of the compound; format: physicochemical
[5] = Cmax in cynomolgus monkey at 3 mg/kg, po administered via gavage by HPLC-MS analysis; format: ADME, organism-based, Macaca fascicularis; set-up: route oral, dose 3 mg/kg; details: in vivo
How it was run: (§2)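 Oral dosing in 2% ethanol/40% PEG 300/58% 0.01N HCl: Sprague Dawley rats 5 mg/kg, beagle dogs 0.5 mg/kg, cynomolgus monkeys 3 mg/kg.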

[6] = Immunomodulatory activity in human primary hepatocytes infected with HBV assessed as stimulation of CD8+T cell response to virus by measuring decrease in HBV RNA production treated with media from PBMC stimulated with 10 nM compound for 10 days by PCR analysis relative to control; format: functional; set-up: scale not given: the % may be the effect or the level left; details: time 10 day
[7] = Immunomodulatory activity in human primary hepatocytes infected with HBV assessed as stimulation of CD8+T cell response to virus by measuring decrease in HBV DNA production treated with media from PBMC stimulated with 10 nM compound for 10 days relative to control; format: functional; set-up: scale not given: the % may be the effect or the level left; details: time 10 day
[8] = Cytotoxicity against human MT4 cells assessed as reduction in cell viability measured after 4 to 5 days by celltiter-glo assay; format: cell-based; details: time 4-5 day
[9] = molecular target: T1, C-type lectin domain family 4 member E (Homo sapiens) (UniProt Q9ULY5); assay: Agonist activity at human Mincle receptor up to 10 uM; details: dose microM <=10
T1 sequence (whole entry): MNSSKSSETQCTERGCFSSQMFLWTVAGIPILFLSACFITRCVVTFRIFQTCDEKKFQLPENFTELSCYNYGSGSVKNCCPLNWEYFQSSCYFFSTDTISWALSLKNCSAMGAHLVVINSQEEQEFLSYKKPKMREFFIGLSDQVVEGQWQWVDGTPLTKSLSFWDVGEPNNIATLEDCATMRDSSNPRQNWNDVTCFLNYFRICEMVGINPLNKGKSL

[10] = Volume of distribution at steady state in cynomolgus monkey at 0.1 mg/kg, iv administered as 30 mins infusion by HPLC-MS analysis; format: ADME, organism-based, Macaca fascicularis; details: in vivo, read-out: Vdss
How it was run: (§3)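 30-min intravenous infusion: Sprague Dawley rats 1 mg/kg, beagle dogs 0.25 mg/kg, cynomolgus monkeys 0.1 mg/kg; n = 3 per species, reported as mean ± SD.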

[11] = molecular target: Toll-like receptor 2 (Homo sapiens) (UniProt O60603); assay: Agonist activity at human TLR2 expressed in HEK293 cells assessed as increase in NF-kappaB activation up to 10 uM incubated for 24 hrs by quanti-blue SEAP reporter gene assay; format: cell-based; details: dose microM <=10, time 24.0 hrs; how it was run: as §1
[12] = Oral bioavailability in Beagle dog at 0.5 mg/kg administered via gavage by HPLC-MS analysis; format: ADME, organism-based, Canis lupus familiaris; details: in vivo; how it was run: as §2
[13] = Cmax in Sprague-Dawley rat at 5 mg/kg, po administered via gavage by HPLC-MS analysis; format: ADME, organism-based; set-up: route oral, dose 5 mg/kg; details: in vivo; how it was run: as §2
PBMC = assay: Immunomodulatory activity in human primary hepatocytes infected with HBV assessed as stimulation of CD8+T cell response to virus by measuring degradation of cccDNA treated with media from PBMC stimulated with 10 nM compound for 10 days; format: functional, cell-based; details: time 10.0 day
Hepatitis B virus = assay: Antiviral activity against HBV infected in human primary hepatocytes; format: functional, organism-based; details: Primary hepatocyte
[14] = Clearance in cynomolgus monkey at 0.1 mg/kg, iv administered as 30 mins infusion by HPLC-MS analysis; format: ADME, organism-based, Macaca fascicularis; details: in vivo; how it was run: as §3
[15] = tested on: Probable ATP-dependent RNA helicase DDX58 (Homo sapiens); assay: Agonist activity at human RIG1 expressed in HEK293 cells assessed as induction of IFN-inducible ISG54 promoter activity up to 10 uM after overnight incubation by secreted lucia luciferase reporter gene assay; details: dose microM <=10
[16] = Volume of distribution at steady state in Sprague-Dawley rat at 1 mg/kg, iv administered as 30 mins infusion by HPLC-MS analysis; format: ADME, organism-based; details: in vivo, read-out: Vdss; how it was run: as §3
[17] = Clearance in dog hepatic microsomes at 2 uM measured up to 60 mins in presence of NADPH generating system by LC-MS/MS analysis; format: ADME, Canis lupus familiaris, Microsome; details: liver microsomes
[18] = Clearance in cynomolgus monkey hepatic microsomes at 2 uM measured up to 60 mins in presence of NADPH generating system by LC-MS/MS analysis; format: ADME, Macaca fascicularis, Microsome; details: liver microsomes
[19] = molecular target: Toll-like receptor 3 (Homo sapiens) (UniProt O15455); assay: Agonist activity at human TLR3 expressed in HEK293 cells assessed as increase in NF-kappaB activation up to 10 uM incubated for 18 hrs by quanti-blue SEAP reporter gene assay; format: cell-based; details: dose microM <=10, time […]; how it was run: as §1
[20] = Oral bioavailability in cynomolgus monkey at 3 mg/kg administered via gavage by HPLC-MS analysis; format: ADME, organism-based, Macaca fascicularis; details: in vivo; how it was run: as §2

Chain of Toll-like receptor 5 (Homo sapiens) (O60602 whole entry): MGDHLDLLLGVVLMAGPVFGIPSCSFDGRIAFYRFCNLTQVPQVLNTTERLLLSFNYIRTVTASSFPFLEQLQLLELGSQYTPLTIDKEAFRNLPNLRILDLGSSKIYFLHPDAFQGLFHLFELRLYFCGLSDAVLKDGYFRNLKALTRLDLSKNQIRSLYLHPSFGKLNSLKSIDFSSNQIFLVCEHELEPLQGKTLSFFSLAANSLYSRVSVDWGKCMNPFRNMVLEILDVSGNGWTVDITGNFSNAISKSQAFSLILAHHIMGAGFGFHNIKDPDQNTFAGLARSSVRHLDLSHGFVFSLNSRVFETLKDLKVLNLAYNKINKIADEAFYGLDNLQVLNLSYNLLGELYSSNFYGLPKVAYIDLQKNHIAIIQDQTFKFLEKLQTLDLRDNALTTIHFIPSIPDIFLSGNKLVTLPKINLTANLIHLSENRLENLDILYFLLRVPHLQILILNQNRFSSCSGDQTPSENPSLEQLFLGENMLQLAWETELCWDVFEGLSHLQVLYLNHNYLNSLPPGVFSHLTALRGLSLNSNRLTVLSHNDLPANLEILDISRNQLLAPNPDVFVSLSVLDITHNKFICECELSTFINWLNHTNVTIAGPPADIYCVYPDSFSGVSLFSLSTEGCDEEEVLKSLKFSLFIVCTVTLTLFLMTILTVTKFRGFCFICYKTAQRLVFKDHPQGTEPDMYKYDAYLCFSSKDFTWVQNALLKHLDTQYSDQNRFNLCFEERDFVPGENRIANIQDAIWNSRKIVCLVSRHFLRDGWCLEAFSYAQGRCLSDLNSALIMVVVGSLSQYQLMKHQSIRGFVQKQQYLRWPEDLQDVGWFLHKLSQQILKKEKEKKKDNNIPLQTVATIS
Chain of Toll-like receptor 3 (Homo sapiens) (O15455 whole entry): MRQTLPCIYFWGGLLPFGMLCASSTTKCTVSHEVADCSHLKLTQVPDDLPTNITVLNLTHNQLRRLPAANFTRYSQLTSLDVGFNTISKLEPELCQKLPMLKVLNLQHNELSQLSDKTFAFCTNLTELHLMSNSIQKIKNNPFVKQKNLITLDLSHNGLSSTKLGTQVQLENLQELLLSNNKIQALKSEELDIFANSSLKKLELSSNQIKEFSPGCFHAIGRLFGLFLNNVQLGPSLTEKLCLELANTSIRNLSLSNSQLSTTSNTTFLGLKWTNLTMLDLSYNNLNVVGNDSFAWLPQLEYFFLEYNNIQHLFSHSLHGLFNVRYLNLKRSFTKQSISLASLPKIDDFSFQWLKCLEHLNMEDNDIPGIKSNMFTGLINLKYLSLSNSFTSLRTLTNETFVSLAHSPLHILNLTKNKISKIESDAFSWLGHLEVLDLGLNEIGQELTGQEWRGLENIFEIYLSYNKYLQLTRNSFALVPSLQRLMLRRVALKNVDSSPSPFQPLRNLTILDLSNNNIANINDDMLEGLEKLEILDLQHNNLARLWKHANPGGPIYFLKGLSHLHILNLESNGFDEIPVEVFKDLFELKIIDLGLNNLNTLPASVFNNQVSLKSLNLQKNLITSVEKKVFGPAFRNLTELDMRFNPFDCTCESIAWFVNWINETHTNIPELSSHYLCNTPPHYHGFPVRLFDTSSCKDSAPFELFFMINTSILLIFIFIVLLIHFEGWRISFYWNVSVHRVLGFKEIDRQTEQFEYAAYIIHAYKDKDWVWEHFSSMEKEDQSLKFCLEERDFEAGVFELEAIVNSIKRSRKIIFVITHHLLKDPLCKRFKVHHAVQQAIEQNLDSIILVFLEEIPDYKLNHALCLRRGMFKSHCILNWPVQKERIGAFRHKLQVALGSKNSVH
Chain of Toll-like receptor 2 (Homo sapiens) (O60603 whole entry): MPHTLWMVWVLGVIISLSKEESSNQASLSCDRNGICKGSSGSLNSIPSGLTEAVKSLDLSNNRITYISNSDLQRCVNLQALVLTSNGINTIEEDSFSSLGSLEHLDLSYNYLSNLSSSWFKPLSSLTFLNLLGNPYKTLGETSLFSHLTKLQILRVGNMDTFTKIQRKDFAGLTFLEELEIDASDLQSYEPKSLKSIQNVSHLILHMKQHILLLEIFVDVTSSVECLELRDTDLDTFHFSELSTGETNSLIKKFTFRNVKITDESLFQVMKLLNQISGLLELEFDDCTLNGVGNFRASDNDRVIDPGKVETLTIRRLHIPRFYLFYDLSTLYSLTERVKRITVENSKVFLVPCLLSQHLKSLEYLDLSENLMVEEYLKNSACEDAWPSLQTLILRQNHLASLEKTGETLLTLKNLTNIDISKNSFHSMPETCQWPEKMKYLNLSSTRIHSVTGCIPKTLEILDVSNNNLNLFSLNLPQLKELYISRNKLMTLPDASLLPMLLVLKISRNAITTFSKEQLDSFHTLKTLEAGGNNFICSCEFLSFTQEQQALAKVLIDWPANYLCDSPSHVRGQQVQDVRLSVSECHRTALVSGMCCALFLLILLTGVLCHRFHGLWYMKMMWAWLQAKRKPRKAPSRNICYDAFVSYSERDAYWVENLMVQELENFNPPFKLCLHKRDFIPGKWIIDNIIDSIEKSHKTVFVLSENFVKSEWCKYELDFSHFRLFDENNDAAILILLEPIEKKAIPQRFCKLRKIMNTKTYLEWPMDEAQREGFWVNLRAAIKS

Papp A→B [1]: 79 nm/s
CLhep predicted at 2 µM [2]: 3 L/h/kg
Activity [3]: inactive
pKa [4]: 6.3
Cmax [5]: 0.0012 µM
Activity [9]: inactive
Vd [10]: 2.1 L/kg
Activity [11]: inactive
bioavailability [12]: 0.8%
Cmax [13]: 0.517 µM
clearance [14]: 6.2 L/h/kg
Activity [15]: inactive
Vd [16]: 1.1 L/kg
CLhep predicted at 2 µM [17]: 1.7 L/h/kg
CLhep predicted at 2 µM [18]: 1.5 L/h/kg
Activity [19]: inactive
bioavailability [20]: 0.3%
Compound: CCCC[C@](C)(CO)Nc1nc(N)nc2cc(F)cnc12 [SELGANTOLIMOD]
Activity [6]: >50%
Activity [7]: >50%
CC50 [8]: 17 µM
Activity (PBMC): inactive
Activity (Hepatitis B virus): inactive

Reference: ChEMBL document CHEMBL4725242, “Discovery of GS-9688 (Selgantolimod) as a Potent and Selective Oral Toll-Like Receptor 8 Agonist for the Treatment of Chronic Hepatitis B” (J Med Chem, 2020)
